Source: ChEMBL document CHEMBL3352144, “Cytotoxic Spliceostatins from Burkholderia sp. and Their Semisynthetic Analogues” (J Nat Prod, 2014)

Experiments:
NCI-H1975 = experiment: Cytotoxicity against human NCI-H1975 cells after 4 days by MTS/cell proliferation assay; format: functional, cell-based; details: NCI-H1975, 96 h
How it was run: (§1)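 Cells seeded in 96-well plates and dosed next day with 10 concentrations in 3-fold serial dilution, in duplicate. Incubated 4 days at 37 °C/5% CO2. Viability read by MTS or CellTiter-Glo luminescence. IC50 from four-parameter logistic fit.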

NCI-N87 = experiment: Cytotoxicity against human NCI-N87 cells after 4 days by MTS/cell proliferation assay; format: functional, cell-based; details: NCI-N87, 96 h; how it was run: as §1
MDA-MB-468 = experiment: Cytotoxicity against human MDA-MB-468 cells after 4 days by MTS/cell proliferation assay; format: functional, cell-based; details: MDA-MB-468, 96 h; how it was run: as §1
[1] = 1-Octanol-buffer partition coefficient, log D of the compound at pH 7.4 by shake flask method; format: physicochemical
How it was run: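 Shake-flask partition: 10 mM DMSO stock added to 1-octanol/pH 7.4 phosphate buffer (1:1, mutually presaturated), mixed 15 min at room temperature, centrifuged 1006g 10 min to split phases. Each phase was sampled, diluted and quantified by LC-MS/MS. Run in duplicate, typical CV ~20%.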

BT-474 = experiment: Cytotoxicity against human BT474 cells after 4 days by MTS/cell proliferation assay; format: functional, cell-based; details: BT-474, 96 h; how it was run: as §1
[2] = Cytotoxicity against human MDA-MB-DYT2 cells after 4 days by MTS/cell proliferation assay; format: functional, cell-based; details: 96 h; how it was run: as §1

SMILES	IC50 (NCI-H1975) [nM]	IC50 (NCI-N87) [nM]	IC50 (MDA-MB-468) [nM]	logD [1]	IC50 (BT-474) [nM]	IC50 [2] [nM]
C=C1C[C@@H](CC(=O)O)O[C@H](/C=C/C(C)=C/C[C@@H]2O[C@H](C)[C@H](NC(=O)/C=C\[C@H](C)OC(C)=O)C[C@@H]2C)[C@H]1O	950					
CCCNC(=O)C[C@@H]1C[C@@]2(CO2)C[C@@H](/C=C/C(C)=C/C[C@@H]2O[C@H](C)[C@H](NC(=O)/C=C\[C@H](C)OC(C)=O)C[C@@H]2C)O1	2.4	6	1.7	3.72	2.5	
CC(=O)O[C@@H](C)/C=C\C(=O)N[C@@H]1C[C@H](C)[C@H](C/C=C(C)/C=C/[C@@H]2C[C@](O)(CCl)C[C@@H](CC(=O)O)O2)O[C@@H]1C		0.641	1.35		1.85	
CC(=O)O[C@@H](C)/C=C\C(=O)N[C@@H]1C[C@H](C)[C@H](C/C=C(C)/C=C/[C@H]2O[C@H](CC(=O)O)C[C@@]3(CO3)[C@@H]2O)O[C@@H]1C [THAILANSTATIN A]	320	59	142	-0.658	145	161
C=C1C[C@@H](CC(=O)O)O[C@H](/C=C/C(C)=C/C[C@@H]2O[C@H](C)[C@H](NC(=O)/C=C\[C@H](C)OC(C)=O)C[C@@H]2C)C1	30					
COC(=O)C[C@@H]1C[C@@]2(CO2)[C@H](O)[C@@H](/C=C/C(C)=C/C[C@@H]2O[C@H](C)[C@H](NC(=O)/C=C\[C@H](C)OC(C)=O)C[C@@H]2C)O1		0.78		2.23	0.88	1.25
CC(=O)O[C@@H](C)/C=C\C(=O)N[C@@H]1C[C@H](C)[C@H](C/C=C(C)/C=C/[C@H]2O[C@@H]3CC(=O)O[C@@](CCl)(C3)[C@@H]2O)O[C@@H]1C		> 100	> 100			> 100
CCCNC(=O)C[C@@H]1C[C@@]2(CO2)[C@H](O)[C@@H](/C=C/C(C)=C/C[C@@H]2O[C@H](C)[C@H](NC(=O)/C=C\[C@H](C)OC(C)=O)C[C@@H]2C)O1	0.28	0.64	0.11	2.21	0.19	0.29
CC(=O)O[C@@H](C)/C=C\C(=O)N[C@@H]1C[C@H](C)[C@H](C/C=C(C)/C=C/[C@H]2O[C@H](CC(=O)O)C[C@@](O)(CCl)[C@@H]2O)O[C@@H]1C [THAILANSTATIN B]		> 100	> 100		> 100	
CC(=O)O[C@H]1C(=O)[C@@]2(C)[C@H]([C@H](OC(=O)c3ccccc3)[C@]3(O)C[C@H](OC(=O)[C@H](O)[C@@H](NC(=O)c4ccccc4)c4ccccc4)C(C)=C1C3(C)C)[C@]1(OC(C)=O)CO[C@@H]1C[C@@H]2O [PACLITAXEL]	7.94	7.53	7.17		8.36	6.08
CC(=O)O[C@@H](C)/C=C\C(=O)N[C@@H]1C[C@H](C)[C@H](C/C=C(C)/C=C/[C@@H]2C[C@](O)(CCl)C[C@@H](CC(=O)OC[C@@]3(O)[C@H](O)[C@@H](/C=C/C(C)=C/C[C@@H]4O[C@H](C)[C@H](NC(=O)/C=C\[C@H](C)OC(C)=O)C[C@@H]4C)O[C@](C)(O)[C@@H]3O)O2)O[C@@H]1C		1.86			3.82	3.07
CC(=O)O[C@@H](C)/C=C\C(=O)N[C@@H]1C[C@H](C)[C@H](C/C=C(C)/C=C/C(=O)O)O[C@@H]1C		> 100			> 100	> 100
CC(=O)O[C@@H](C)/C=C\C(=O)N[C@@H]1C[C@H](C)[C@H](C/C=C(C)/C=C/[C@@H]2CC(C)=CC(=O)O2)O[C@@H]1C		3.67	1.56		3.72	4.16
CC(=O)O[C@@H](C)/C=C\C(=O)N[C@@H]1C[C@H](C)[C@H](C/C=C(C)/C=C/[C@@H]2C[C@]3(CO3)C[C@@H](CC(=O)O)O2)O[C@@H]1C	3.6	2	3.4	0.077	4.8	9.1
